For 167 variants, yeast fitness results are on record in the RNAGym collection of RNA variant scans (doi:10.1126/science.aae0568).

Variants at the floor of the assay were thinned out.

First the molecules themselves.
B1: tRNA (parent)
chain: GUUCCGUUGGCGUAAUGGUAACGCGUCUCCCUCCUAAGGAGAAGACUGCGGGUUCGAGUCCCGUACGGAACG

Variants of B1 are the subject of the data set. Description: yeast fitness relative to wild type (ratio to wild type); higher = fitter; tRNA-Arg(CCU), competitive growth, 37 C, YPD. Put shortly: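 Amplicons of the tRNA-Arg(CCU) gene were sequenced, 100-nucleotide paired-end, from the start population and from each end population of a pooled yeast competition. The competition, in six parallel replicates, lasted 24 hours in YPD at 37°C. Fitness relative to wild type was calculated from changes in genotype frequencies. Genotypes had to have ≥ 100 starting reads, and estimates < 0.5 were set to 0.5.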
Take U8A C27G A42U: the yeast fitness was not above 0.5. The result for C5G G18C C31A G38U reads not above 0.5; that for C11U C29A A57G, not above 0.5. The result for A20C U26C reads 0.883; that for G25A A40C C46U C55U, 0.672. As for C11G C30U C46G G58C, the yeast fitness amounted to 0.617. Consider C30G A36G A57U A65U, for which the yeast fitness was 0.555. With U3C G50A G68C, the yeast fitness came out at 0.609.

Regarding U28C G41A A57U C66G, the yeast fitness is not above 0.5. Turning to C4A C33A A36C G67A, the yeast fitness was not above 0.5. As for C11U A21C C22A C66A, the yeast fitness is not above 0.5.

Regarding U19C C24G U35A, the yeast fitness turned out to be 0.804. In the case of C30U U35A A42G C61U G63A, the yeast fitness was 0.519. With A14G C22G C30A, the yeast fitness came out at 0.528. On to A37C C46U A69C, for which the yeast fitness came to 0.682. As for C11G A36C G68A, the yeast fitness was 0.506. Turning to C11G C30G C33A A57C C61A, the yeast fitness is 0.583. As for U2C G48A G67A, the yeast fitness came out at 0.633. On to U19G A20U U53G, for which the yeast fitness was not above 0.5. On to G6A A36U C61G, for which the yeast fitness is 0.646. In the case of C4G C66G it was 0.671. Consider G9C U19C G48A C66U, for which the yeast fitness is 0.657. As for U2A G23A C29G A69U, the yeast fitness is 0.643. In the case of U2A A21C C30A C49A it was not above 0.5; in that of A21U C33U G38A A45U U53A C62U G63C, not above 0.5; in that of U2A G38C C55U, not above 0.5. Take G50C U59C: the yeast fitness was determined as 0.721. For the variant U3C C49G U59A, the yeast fitness is not above 0.5. The result for G48C C49G reads 0.621. As for C24G G44A C55U, the yeast fitness is not above 0.5. With U13C A43G G52C, the yeast fitness is not above 0.5. Regarding C4G A20U G58C, the yeast fitness was not above 0.5. In the case of G9A U19C G23C C49U it was not above 0.5. Turning to C11A C22G G25A C34A G41A C66A, the yeast fitness is not above 0.5.

On to C11U A65U G68C, for which the yeast fitness came to 0.592. C5U C11U G25A A37G C46G G51C A57C C61U: the yeast fitness was not above 0.5.

As to G23A U28A C30U A40U G52C G67A, the yeast fitness amounted to 0.63. As to A40U C55G, the yeast fitness was 0.664. Regarding G12C U13C A20C C24G G39C U64A, the yeast fitness was not above 0.5.

Take A42G U47G: the yeast fitness was 0.771. For A15U G18A C27G G56C G68C, the yeast fitness was not above 0.5. Regarding C46U U59C C62G A65U, the yeast fitness is 0.557. Turning to C30G C31G A43G A57G, the yeast fitness is not above 0.5. For the variant C11A G41C, the yeast fitness was 0.714.

As to C5U G6C A21C A42U C46U C66U, the yeast fitness is not above 0.5.

On to U7C C27G C33G G44A C61G, for which the yeast fitness was not above 0.5.

As to A37U A42G A45U, the yeast fitness amounted to 0.592. Turning to A37U C66G, the yeast fitness is not above 0.5. Regarding U3A A42C C61A, the yeast fitness is not above 0.5. The result for U16C A37C A42G G56C reads not above 0.5; that for A15G A20C U54A C62U, not above 0.5. For the variant C4G G23C A45U, the yeast fitness was not above 0.5.

For G9A G18A G25C C30U, the yeast fitness was not above 0.5. The result for G12A A15U G63A reads 0.601. The result for C11A U19G A36G U54C A69C reads 0.54; that for C31A C46A, 0.853. Consider C24A A40G G48A C49A C61G, for which the yeast fitness is not above 0.5. In the case of A15G C27G it was 0.564; in that of A45C C55A, 0.562; in that of G23C C27U, 0.726. As for A21U G25A A69C, the yeast fitness worked out at 0.605. In the case of U13G C49U U59C it was not above 0.5; in that of C4U C27G G63A, not above 0.5. Consider C30A C34G C60A U64A, for which the yeast fitness worked out at 0.541. With U16C C33G G51A C55A, the yeast fitness is not above 0.5.

C5U A14U U19C G48A C66U: the yeast fitness was not above 0.5. Consider C29A A36C G58A, for which the yeast fitness is not above 0.5. Regarding C31U C34A C61G, the yeast fitness was not above 0.5. C30U C61A: the yeast fitness was 0.648. For C5U A36G, the yeast fitness was determined as 1. For the variant U3A G12C G58A, the yeast fitness came out at 0.579. For G25C A40C C55U, the yeast fitness was 0.708. In the case of C11U U19G C33U A40G G67A, the yeast fitness was not above 0.5.

As for C30U A42G C60G C62G A65G, the yeast fitness is not above 0.5.

On to C4G U28C, for which the yeast fitness worked out at 0.77. Take U3G A37C A42U A43G G58C C62U: the yeast fitness is not above 0.5. Consider A36U U47G C61A A70U, for which the yeast fitness is not above 0.5. With C11U C30U A43G, the yeast fitness is not above 0.5. Regarding C5U G9A G10C G12A G25A C33G G39A, the yeast fitness was not above 0.5. For U7A C60G A69G, the yeast fitness came to 0.588. With G12A G50A C60A, the yeast fitness is not above 0.5. Turning to A45C U47C A57C G68C, the yeast fitness was not above 0.5. Regarding C5U A37U A42U U59A, the yeast fitness is 0.537. On to C4G A14C G48A C49U, for which the yeast fitness is not above 0.5.

On to C4A U28C G56A C61U, for which the yeast fitness is not above 0.5.

On to C46G A70C, for which the yeast fitness amounted to 0.923. With C22U C33G C34A A43C A65U, the yeast fitness is not above 0.5. On to C11A U54C, for which the yeast fitness was 0.596. The result for A15U G18C C29G reads 0.571; that for G9A C30U C33A A36U C49U, not above 0.5; that for G50A C62G, 1.03.

For U59G A69C, the yeast fitness worked out at 0.653.

For U59G A69G, the yeast fitness worked out at 1. In the case of C46U C55A C66U it was 0.555; in that of G6A C31U G41C A42U C66U, not above 0.5; in that of U7A C29G G67U, not above 0.5.

Turning to U32C A69U, the yeast fitness worked out at 0.926.

As to U19C U26A, the yeast fitness is 0.945.

Consider C5U A14G C33G A40G C60G, for which the yeast fitness was not above 0.5. As to A42C C46G G52A, the yeast fitness was not above 0.5. For G23A A42G G51A C61U, the yeast fitness was not above 0.5. In the case of U2A A36C A45C C55G C62A G68A it was not above 0.5; in that of C27A U64A A69C, 0.703; in that of A20C U64A, 0.7. On to G51C G63A, for which the yeast fitness came out at 0.611.

Turning to C5G C46U C66A, the yeast fitness worked out at 0.524. Regarding C11G C46U C62U, the yeast fitness was not above 0.5. In the case of C11U A14C C29G C30G A36U A40U, the yeast fitness amounted to 0.591. As for C4A U7A A14G G17C C61U, the yeast fitness amounted to 0.543.

Consider C29G G58A, for which the yeast fitness worked out at 0.68. Turning to A15U C27A U35C U54C U64C, the yeast fitness is not above 0.5.

As to U32G C61A C62A, the yeast fitness stood at 0.537. Turning to C11U A15G A21G C34U G44A C61A A70C, the yeast fitness was not above 0.5.

Consider A20U U26C U47C A70G, for which the yeast fitness came to 0.603.

With U3A U16C C46U C49U, the yeast fitness is not above 0.5. As to C5U C11A C24G C27G A36U G38C, the yeast fitness was not above 0.5. As for U13C U59G G68C, the yeast fitness was not above 0.5. On to G12A A15G G44C U59A, for which the yeast fitness was not above 0.5. The result for U2C U19G G68A reads 0.559; that for C22A A42U, 0.677; that for G10C C34A G67A, not above 0.5. In the case of A21U C27G A45C, the yeast fitness was not above 0.5. In the case of G12A U19C G23A U32C A43C it was not above 0.5; in that of C31U G44A A45U A57G, 0.537; in that of A21C A57U, 0.752. A21U A57C G67A: the yeast fitness amounted to 0.556. Turning to U2A C60G A70U, the yeast fitness is not above 0.5. As for C4A G18A A20C U26G C27U C49U, the yeast fitness is not above 0.5. With G6C G10C C11U G23A C24G C46G, the yeast fitness was not above 0.5. With U2G G25A A65C, the yeast fitness came to 0.637. The result for C4A C46U U47C C55U reads not above 0.5; that for A21U C34G U64A, not above 0.5. For the variant U2C C27A, the yeast fitness was 0.749. Consider C4U A21U U35C G50C, for which the yeast fitness was not above 0.5.

With C29U A45C G67A, the yeast fitness was found to be 0.536.

A20G G50C C61A A69G: the yeast fitness was not above 0.5. Consider U2A C31A G48A, for which the yeast fitness came out at 0.619.

For the variant A14C U19A A21C C34U G39A, the yeast fitness amounted to 0.62. C29G C34A C60A A69C: the yeast fitness was not above 0.5. Take C4U G10A U19C C24U: the yeast fitness is 0.721. Regarding G41C G50C, the yeast fitness turned out to be 0.695. As to G44C G68C, the yeast fitness came to 0.81. With C24U A57C, the yeast fitness came out at 0.601. With G9A G48A A69C, the yeast fitness amounted to 0.87.

Take C5U C24G C30G A36U C55U A69C: the yeast fitness was not above 0.5.

As to U7A G9A U13G G56A, the yeast fitness was not above 0.5. For C27A C29U C46A, the yeast fitness was found to be 0.684.

G12C G52C: the yeast fitness turned out to be 0.563. In the case of A20C C49G C62U it was not above 0.5. For the variant C33A G48C A70G, the yeast fitness was not above 0.5. Take U2G U13C A21G U35A C55U A65G: the yeast fitness is not above 0.5.

For U28A U47G, the yeast fitness came out at 0.535. In the case of G12A A15G C22A it was 0.705; in that of U28G C31G, 0.629; in that of U19A G25A A43C U53G G63C, not above 0.5.

In the case of A15G U16C C29G G41A, the yeast fitness turned out to be 0.599. For the variant G10C G12A A15G A69C, the yeast fitness was not above 0.5. Turning to A20C C22U C33U, the yeast fitness stood at 0.542. As to G10C A20U C22A, the yeast fitness was not above 0.5. Take C4G U7G G12C A20U C49U U54A C55U A70C: the yeast fitness was not above 0.5. As to C5A C31G A42G, the yeast fitness is not above 0.5. On to C11U A69U, for which the yeast fitness was determined as 0.949.

With C5U C33G A36U, the yeast fitness is not above 0.5.

Consider C27A C34U A42U G50C G58A G68C A69G, for which the yeast fitness is not above 0.5. As to C5U A65U G68C, the yeast fitness is 0.541. The result for U2A C24G U32A G58C G63C reads not above 0.5; that for U13C A20G C49U C66U A70C, not above 0.5.
